# Results from ChEMBL document CHEMBL3797154, “Design and Synthesis of 1-((1,5-Bis(4-chlorophenyl)-2-methyl-1H-pyrrol-3-yl)methyl)-4-methylpiperazine (BM212) and N-Adamantan-2-yl-N'-((E)-3,7-dimethylocta-2,6-dienyl)ethane-1,2-diamine (SQ109) Pyrrole Hybrid Derivatives: Discovery of Potent Antitubercular Agents Effective against …” (J Med Chem, 2016).
# Calls of active or inactive are those of the source. No cut-off for these calls is given here.
# Tests used:
# [1] = Cytotoxic activity against human THP1 cells assessed as reduction in cell viability incubated for 48 hrs by […] based assay; design: species or system THP-1; conditions: THP1 cells
# In short: (§1)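 RAW264.7 or THP-1 cells were grown in RPMI-1640 with 10% FBS and seeded at 10^5 cells/mL. Compound was two-fold serially diluted from a 50 mg/mL stock, with a solvent-control row. Plates were held 48 h at 37 °C in 5% CO2. Wells were washed twice with PBS, with centrifugation between washes for THP-1, then given fresh RPMI plus 0.01% […]. After overnight incubation, fluorescence was read at 560/590 nm and GIC50 derived.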
# [2] = test system: Mycobacterium tuberculosis; test: Antimycobacterial activity against Mycobacterium tuberculosis mc'2-7000x assessed as inhibition of mycobacterial growth; assay type: functional
# [3] = Selectivity index, ratio of GIC50 for cytotoxicity against human THP1 cells to MIC for Mycobacterium tuberculosis H37Rv ATTC 27294; assay type: toxicity, cell-based, THP-1; conditions: read-out: Selectivity Index
# In short: (§2)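 SI = GIC50 / H37Rv MIC (agar spot assay). GIC50 from cells in RPMI-1640 + 10% FBS, 37 °C, 5% CO2; 10^5 cells/mL added to two-fold compound dilutions from 50 mg/mL stock, solvent control row. 48 h exposure, washes (THP-1 centrifuged), fresh medium plus 0.01% […], overnight; fluorescence ex 560/em 590 nm.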
# [4] = test system: Mycolicibacterium smegmatis; test: Antimycobacterial activity against Mycobacterium smegmatis str. MC2 155 ATCC 700084 assessed as inhibition of mycobacterial growth incubated for 24 hrs by MABA method; assay type: functional; conditions: MC2 155 ATCC 700084, 24 h
# Mycolicibacterium aurum [5] = test: Antimycobacterial activity against Mycobacterium aurum ATCC 23366 assessed as inhibition of mycobacterial growth incubated for 4 days; assay type: functional
# In short: (§3)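 HT-SPOTi agar dilution: two-fold serial dilutions of compound were mixed into Middlebrook 7H10 agar with 0.05% glycerol and 10% OADC, giving a final range of 500–0.5 µg/mL. Each well was spotted with 2x10^3 CFU of early-to-mid-log culture. Plates were incubated at 35 or 37 °C until spots appeared in control wells. Controls were DMSO-only and isoniazid. The MIC was read, in triplicate.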
# Mycolicibacterium aurum [6] = test: Inhibition of multidrug resistance efflux pump in Mycobacterium aurum ATCC 23366 assessed as inhibition of ethidium bromide efflux by measuring relative fluorescence units for ethidium bromide accumulation at 1/4 times MIC incubated for 60 mins by fluorimetric assay
# In short: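 Whole-cell efflux assay: early-log cells (OD600 ~0.8) adjusted to OD600 0.4, washed into PBS; 4-6x10^7 bacteria/mL with 0.4% glucose, 0.5 mg/L ethidium bromide substrate and compound at 1/4x MIC. Fluorescence ex 544/em 590 nm at 37 °C every minute for 60 min; accumulation scored 0-4 by relative fluorescence bands. Verapamil positive, PBS negative control.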
# [7] = test system: Mycobacterium tuberculosis; test: Antimycobacterial activity against Mycobacterium tuberculosis H37Rv ATTC 27294 assessed as inhibition of mycobacterial growth incubated for 7 days; assay type: functional; conditions: H37Rv ATTC 27294, 168 h
# In short: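 MIC by HT-SPOTi on Middlebrook 7H10 agar with 0.05% (v/v) glycerol and 10% (v/v) OADC in 96-well format. Compounds dissolved at 50 mg/mL (stock), two-fold serial dilutions, final 500-0.5 µg/mL. Each well spotted with 2 µL early-to-midlog culture (2x10^3 CFU), incubated at 37 °C until distinct spots in control wells. DMSO-only and isoniazid controls; triplicate.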
# [8] = Selectivity index, ratio of GIC50 for cytotoxicity against mouse RAW264.7 cells to MIC for Mycobacterium tuberculosis H37Rv ATTC 27294; assay type: toxicity, cell-based; conditions: read-out: Selectivity Index; in short: as §2
# [9] = Cytotoxic activity against mouse RAW264.7 cells assessed as reduction in cell viability incubated for 48 hrs by […] based assay; in short: as §1
# Mycolicibacterium aurum [10] = test: Antimycobacterial activity against Mycobacterium aurum ATCC 23366 assessed as inhibition of mycobacterial growth at 500 ug/ml incubated for 4 days; assay type: functional, organism-based; in short: as §3
Compound,GI50 at 48 h [1],MIC [2],selectivity ratio [3],MIC [4],"MIC (Mycolicibacterium aurum [5]; ATCC 23366, 96 h)",Activity (Mycolicibacterium aurum [6]),MIC [7],selectivity ratio [8],GI50 at 48 h [9],MIC (Mycolicibacterium aurum [5]),growth inhibition (GI) (Mycolicibacterium aurum [10])
Cc1c(CNC2CCCCC2)cc(-c2ccc(Cl)cc2)n1-c1ccc(Cl)cc1,3.9 µg/mL,8 µg/mL,0.5,4 µg/mL,1 µg/mL,2 RFU,,,,,
Cc1cc(CN2CCN(c3ccccc3)CC2)c(C)n1-c1ccc(Cl)cc1,25 µg/mL,32 µg/mL,3.2,32 µg/mL,31 µg/mL,1 RFU,7.8 µg/mL,4.2,33 µg/mL,,
Cc1cccc(-n2c(C)cc(CN3CCN(C4C5CC6CC(C5)CC4C6)CC3)c2C)c1 (stereo unspecified),37 µg/mL,32 µg/mL,2.3,64 µg/mL,500 µg/mL,2 RFU,16 µg/mL,1.4,22 µg/mL,,
Cc1cc(CNCc2ccc(Cl)cc2)c(C)n1-c1ccc(Cl)cc1,18 µg/mL,2 µg/mL,1.1,4 µg/mL,1.9 µg/mL,2 RFU,16 µg/mL,0.006,0.1 µg/mL,,
Cc1cc(CN2CCN(C3C4CC5CC(C4)CC3C5)CC2)c(C)n1-c1ccc(C(C)C)cc1 (stereo unspecified),72 µg/mL,3.3 µg/mL,4.5,21 µg/mL,500 µg/mL,3 RFU,16 µg/mL,5.7,92 µg/mL,,
Cc1cc(CNC2C3CC4CC(C3)CC2C4)c(C)n1-c1ccc(Cl)cc1 (stereo unspecified),15 µg/mL,1 µg/mL,7.8,16 µg/mL,62 µg/mL,1 RFU,1.9 µg/mL,10,19 µg/mL,,
Cc1cc(CN2CCN(C34CC5CC(CC(C5)C3)C4)CC2)c(C)n1-c1ccc(Cl)cc1,16 µg/mL,8 µg/mL,1,8 µg/mL,16 µg/mL,4 RFU,16 µg/mL,0.006,0.1 µg/mL,,
Cc1cc(CN2CCN(C3C[C@@H]4CC[C@H]3C4)CC2)c(C)n1-c1ccc(Cl)cc1 (mixture of isomers),16 µg/mL,2 µg/mL,8.4,27 µg/mL,16 µg/mL,1 RFU,1.9 µg/mL,2.9,5.6 µg/mL,,
Cc1cc(CNCc2ccccc2)c(C)n1-c1ccc(Cl)cc1,7.2 µg/mL,0.5 µg/mL,14,4 µg/mL,1.9 µg/mL,2 RFU,0.5 µg/mL,11,5.5 µg/mL,,
Cc1c(CN2CCN(C34CC5CC(CC(C5)C3)C4)CC2)cc(-c2ccc(Cl)cc2)n1-c1ccc(Cl)cc1,35 µg/mL,0.5 µg/mL,4.5,3.3 µg/mL,62 µg/mL,3 RFU,7.8 µg/mL,2.9,23 µg/mL,,
Cc1cc(/C=N\OCc2ccccc2)c(C)n1-c1ccc(Cl)cc1,500 µg/mL,> 64 µg/mL,< 4,> 64 µg/mL,,1 RFU,> 125 µg/mL,,128 µg/mL,inactive,inactive
Cc1c(CN2CCN(c3ccccc3)CC2)cc(-c2ccc(Cl)cc2)n1-c1ccc(Cl)cc1,294 µg/mL,1 µg/mL,155,> 64 µg/mL,,2 RFU,1.9 µg/mL,92,175 µg/mL,inactive,
Cc1c(CNCc2ccccc2)cc(-c2ccc(Cl)cc2)n1-c1ccc(Cl)cc1,99 µg/mL,16 µg/mL,6.1,8 µg/mL,1 µg/mL,1 RFU,,,,,
